We go through twelve compounds from ChEMBL document CHEMBL1137638, “TEM-158 (CMT-9), a new member of the CMT-type extended-spectrum beta-lactamases” (Antimicrob Agents Chemother, 2007).

Molecules are shown by their SMILES. Calls of active or inactive are those of the source. The calls are words filed in the database; no cut-off is given here.

The test system of assay [1] is Escherichia coli. In words: Ratio of Kcat/Km for Escherichia coli DH5alpha beta-lactamase TEM-12 to Kcat/Km for Escherichia coli DH5alpha beta-lactamase TEM-158. Put shortly:
(§1)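 Each beta-lactamase was purified to homogeneity. Kinetic constants (kcat, Km) for beta-lactam substrates, including penicillins, were determined by computerized microacidimetry.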

The subject of assay [2] is Escherichia coli. Nature of the assay: Activity of Escherichia coli DH5alpha beta-lactamase TEM-12 by microacidimetric method. In a few lines:
as §1

For assay [3], the system named is Escherichia coli. In words: Ratio of Kcat to Km for Escherichia coli CF0042 beta-lactamase TEM-35. Also on record: unit not given here. In a few lines: as §1
Assay [4] relates to Escherichia coli. Nature of the assay: Ratio of Kcat/Km for Escherichia coli DH5alpha beta-lactamase TEM-35 to Kcat/Km for Escherichia coli DH5alpha beta-lactamase TEM-158. In a few lines:
as §1

Assay [5] relates to Escherichia coli. In words: Activity of Escherichia coli CF0042 beta-lactamase TEM-35 by microacidimetric method. Put shortly:
as §1

In assay [6] the test system is Escherichia coli. Nature of the assay: Antibacterial activity against Escherichia coli BER1 producing TEM-158 by microdilution method. In kind it is functional, organism-based. A general note: In broth dilution the organism is exposed to a series of concentrations in liquid medium.
In assay [7] the test system is Escherichia coli. In words: Ratio of Kcat/Km for Escherichia coli DH5alpha beta-lactamase TEM-1 to Kcat/Km for Escherichia coli DH5alpha beta-lactamase TEM-158. In a few lines: as §1
Assay [8] relates to Escherichia coli. Nature of the assay: Ratio of Kcat to Km for Escherichia coli DH5alpha beta-lactamase TEM-12. Also on record: unit not given here. In a few lines:
as §1

In assay [9] the test system is Escherichia coli. Nature of the assay: Antibacterial activity against Escherichia coli BER1 producing beta-lactamase TEM-158. The class given is functional, organism-based.
The test system of assay [10] is Escherichia coli str. K-12 substr. DH10B.

Regarding `CCN1CCN(C(=O)N[C@@H](C(=O)N[C@@H]2C(=O)N3[C@@H]2SC(C)(C)[C@@H]3C(=O)O)c2ccccc2)C(=O)C1=O`, the Ratio in the assay on Escherichia coli [1], in the assay on Escherichia coli [4] and with Escherichia coli [7] was 8 in each case. Further, the Km in the assay on Escherichia coli [2] turned out to be 15 µM; in the assay with Escherichia coli [5] it was 320 µM. The kcat with Escherichia coli [2] is 89 s⁻¹; in the assay on Escherichia coli [5] it was 945 s⁻¹. Moreover, the kcat/Km in the assay with Escherichia coli [3] stood at 2.9; in the assay with Escherichia coli [8] it was 6. Besides, the outcome in the assay with Escherichia coli [6] and with Escherichia coli [9] was inactive.

On to `CC(C)(O/N=C(\C(=O)N[C@@H]1C(=O)N2C(C(=O)[O-])=C(C[n+]3ccccc3)CS[C@H]12)c1csc(N)n1)C(=O)O`, for which the Ratio in the assay on Escherichia coli [1] is 4. Also, in the assay with Escherichia coli [2], the Michaelis-Menten constant (Km) stood at 254 µM. The kcat in the assay with Escherichia coli [2] was 11.1 s⁻¹; in assay [10], 16 s⁻¹; in the assay on Escherichia coli [5], < 0.1 s⁻¹. In addition, the result in the assay on Escherichia coli [6] and with Escherichia coli [9] was inactive. For the same compound, in the assay with Escherichia coli [8], the kcat/Km worked out at 0.04.

Regarding `CC(=O)OCC1=C(C(=O)O)N2C(=O)[C@@H](NC(=O)Cc3cccs3)[C@H]2SC1`, the Ratio in the assay with Escherichia coli [1] came out at 4. In addition, the Km in the assay with Escherichia coli [2] was 327 µM; in the assay with Escherichia coli [5] it was 1200 µM. Also, the figures for the kcat in the assay with Escherichia coli [2] and in the assay with Escherichia coli [5] were 46 s⁻¹ and 52 s⁻¹, respectively. Also, the kcat/Km turned out to be 0.04 in the assay on Escherichia coli [3] and 0.02 in the assay on Escherichia coli [8]. In addition, the result in the assay on Escherichia coli [6] and in the assay with Escherichia coli [9] was inactive.

On to `CO[C@@]1(NC(=O)Cc2cccs2)C(=O)N2C(C(=O)O)=C(COC(N)=O)CS[C@@H]21`, for which, in the assay on Escherichia coli [1], the Ratio turned out to be 4. The result in the assay with Escherichia coli [6] and with Escherichia coli [9] was inactive.

For the compound `C[C@@H](O)[C@H]1C(=O)N2C(C(=O)O)=C(SCCNC=N)C[C@H]12`, the Ratio in the assay on Escherichia coli [1] was determined as 4. For the same compound, the result with Escherichia coli [6] and in the assay on Escherichia coli [9] was inactive.

With `CO/N=C(\C(=O)N[C@@H]1C(=O)N2C(C(=O)O)=C(COC(N)=O)CS[C@H]12)c1ccco1`, the Ratio in the assay on Escherichia coli [1] came out at 4. For the same compound, the outcome in the assay with Escherichia coli [6] and with Escherichia coli [9] was inactive.

On to `CO/N=C(\C(=O)N[C@@H]1C(=O)N2C(C(=O)O)=C(COC(C)=O)CS[C@H]12)c1csc(N)n1`, for which the Ratio in the assay with Escherichia coli [1] worked out at 4. In addition, the Km in the assay on Escherichia coli [2] was 320 µM. For the same compound, the values for the turnover number (kcat) in the assay with Escherichia coli [2] and in the assay on Escherichia coli [5] were 10.6 s⁻¹ and < 0.1 s⁻¹, respectively. Also, the outcome with Escherichia coli [6] and in the assay with Escherichia coli [9] was inactive. Besides, the kcat/Km with Escherichia coli [8] worked out at 0.03.

Take `CC1(C)S[C@@H]2[C@H](NC(=O)Cc3ccccc3)C(=O)N2[C@H]1C(=O)O`: the Ratio with Escherichia coli [1], in the assay with Escherichia coli [4] and with Escherichia coli [7] was 8 throughout. Besides, the Km with Escherichia coli [2] was determined as 7 µM; with Escherichia coli [5], 140 µM. The kcat was 80 s⁻¹ with Escherichia coli [2] and 1050 s⁻¹ with Escherichia coli [5]. In addition, the values for the kcat/Km with Escherichia coli [3] and in the assay with Escherichia coli [8] were 7.5 and 11, respectively.

For the compound `CC1(C)S[C@@H]2[C@H](NC(=O)[C@H](C(=O)O)c3ccsc3)C(=O)N2[C@H]1C(=O)O`, the Ratio with Escherichia coli [1], in the assay on Escherichia coli [4] and with Escherichia coli [7] was 8 throughout. Besides, the Km in the assay on Escherichia coli [2] was determined as 12 µM; with Escherichia coli [5], 320 µM. Also, the results for the kcat in the assay with Escherichia coli [2] and in the assay with Escherichia coli [5] were 19 s⁻¹ and 125 s⁻¹, respectively. In addition, the kcat/Km is 0.4 in the assay with Escherichia coli [3] and 1.6 in the assay on Escherichia coli [8]. In addition, the outcome in the assay with Escherichia coli [6] and in the assay on Escherichia coli [9] was inactive.

As to `CC1(C)S[C@@H]2[C@H](NC(=O)[C@H](N)c3ccc(O)cc3)C(=O)N2[C@H]1C(=O)O`, the Ratio in the assay on Escherichia coli [1] was 4; with Escherichia coli [4], 8; with Escherichia coli [7], 8. The results for the Michaelis constant (Km) in the assay on Escherichia coli [2] and in the assay on Escherichia coli [5] were 7.5 µM and 245 µM, respectively. Further, the kcat with Escherichia coli [2] was determined as 60 s⁻¹; in the assay with Escherichia coli [5], 900 s⁻¹. Also, the kcat/Km with Escherichia coli [3] was 8.5; with Escherichia coli [8] it was 8. Besides, the outcome in the assay on Escherichia coli [6] and with Escherichia coli [9] was inactive.

For `CO/N=C(\C(=O)N[C@@H]1C(=O)N2C(C(=O)[O-])=C(C[N+]3(C)CCCC3)CS[C@H]12)c1csc(N)n1`, the Ratio in the assay on Escherichia coli [1] was determined as 4. Further, the outcome in the assay with Escherichia coli [6] and in the assay with Escherichia coli [9] was inactive.

Regarding `C[C@H]1[C@H](NC(=O)/C(=N\OC(C)(C)C(=O)O)c2csc(N)n2)C(=O)N1S(=O)(=O)O`, the Ratio in the assay with Escherichia coli [1] was 4. Moreover, the Km in the assay with Escherichia coli [2] worked out at 247 µM. Also, the kcat was 2 s⁻¹ in the assay with Escherichia coli [2] and < 0.1 s⁻¹ in the assay on Escherichia coli [5]. The result in the assay with Escherichia coli [6] and in the assay with Escherichia coli [9] was inactive. For the same compound, the kcat/Km in the assay with Escherichia coli [8] was 0.008.

The Km is the concentration of substrate that gives half-maximal velocity. The term kcat denotes the number of substrate molecules converted per active site and unit of time at saturation.
